Here are results for 9 compounds from ChEMBL document CHEMBL3227954, “Synthesis of imidazolidinediones and oxazolidinediones from cyclization of propargylureas and propargyl carbamates” (J Med Chem, 1979).

The nature of data set [1]: Toxicity in mouse. It counts as organism-based. Particulars: in vivo. Put shortly:
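Toxicity in mice from the NINCDS screens, expressed as TD50: dose toxic in 50% of screens, in mg/kg.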

For data set [2], the species on record is Mus musculus. Kind of data set: Anticonvulsant activity in mouse assessed as protection against maximal electroshock-induced seizures. It counts as functional.
For data set [3], the system named is Mus musculus. Kind of data set: Anticonvulsant activity in mouse assessed as protection against subcutaneous pentylenetetrazole-induced seizures. It counts as functional. Conditions: sc. Put shortly: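 Mice screened in the NINCDS program for subcutaneous metrazole (pentylenetetrazole) seizure threshold (scMet) protection; ED50 taken as dose effective in 50% of test animals, in mg/kg.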

The source made the active and inactive calls.

In the case of `CC(=O)N1C(=O)N(C(C)(C)C)C(=O)C1(C)C`, the TD50 in data set [1] is ≤ 30 mg/kg.

As for `CCN(CC)CCN1C(=O)NC(c2ccccc2)(c2ccccc2)C1=O`, the ED50 in the data set listed under Mus musculus [2] was found to be 80 mg/kg.

Regarding `CCN(CC)CCN1C(=O)N(CCN(CC)CC)C(c2ccccc2)(c2ccccc2)C1=O`, the outcome in the data set filed under Mus musculus [2] was inactive.

With `CC1(C)OC(=O)N(C(C)(C)C)C1=O`, the outcome in the data set filed under Mus musculus [2] was inactive.

`Cc1ccc(S(=O)(=O)N2C(=O)NC(C)(C)C2=O)cc1`: the result in the data set filed under Mus musculus [2] was inactive.

With `CCN(CC)CCN1C(=O)NC(C)(C)C1=O`, the outcome in the data set filed under Mus musculus [2] was inactive.

In turn, `CC1(C)NC(=O)N(C(C)(C)C)C1=O` returned a TD50 in data set [1] of 343 mg/kg. Moreover, the ED50 in the data set with Mus musculus [3] was 130 mg/kg.

Consider `CN1C(=O)N(C(C)(C)C)C(=O)C1(C)C`, for which the outcome in the data set filed under Mus musculus [2] was inactive.

For the compound `CC1(C)NC(=O)N(C23CC4CC(CC(C4)C2)C3)C1=O`, the result in the data set filed under Mus musculus [2] was inactive.

What is called TD50 is the 50% point of the dose-response relation for the toxic effect studied. A lower TD50 goes with greater toxicity. Broadly, the ED50 is the dose that gives a 50% effect, or the effect in half of the subjects.
